The record followed here is ChEMBL document CHEMBL4145575, “ent-Kaurane Diterpenoids with Neuroprotective Properties from Corn Silk ( Zea mays)” (2018).

Calls of active or inactive are those of the source. The calls are words filed in the database; no cut-off is given here.

In assay [1] the test system is SH-SY5Y. In words: Neuroprotective activity against H2O2-induced cell death in human SH-SY5Y cells assessed as increase in cell viability at 100 uM relative to control. The class given is functional. In short, it runs like this: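 SH-SY5Y cells exposed to H2O2, with or without test compound; viability read by MTT assay and compared with the H2O2-only model group. Trolox served as positive control. Cell viability given as means ± SEM.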

The subject of assay [2] is SH-SY5Y. In words: Neuroprotective activity against H2O2-induced cell death in human SH-SY5Y cells assessed as increase in cell viability up to 100 uM. The class given is functional, cell-based. In short, it runs like this:
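SH-SY5Y cells were injured with H2O2, with test compounds up to 100 μM. Viability was read by MTT assay and compared with the H2O2 model group. Trolox served as positive control. Data were reported as means ± SEM.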

For assay [3], the system named is SH-SY5Y. As to the kind of experiment: Neuroprotective activity against H2O2-induced apoptosis in human SH-SY5Y cells assessed as necrotic cells at 25 uM pretreated for 1 hr followed by H2O2-stimulation after 4 hrs by Annexin-V-FITC/propidium iodide staining based flow cytometry (reference value: 2.63%). The assay is classed as functional.
In assay [4] the test system is SH-SY5Y. In words: Neuroprotective activity against H2O2-induced apoptosis in human SH-SY5Y cells assessed as early apoptotic cells at 100 uM pretreated for 1 hr followed by H2O2-stimulation after 4 hrs by Annexin-V-FITC/propidium iodide staining based flow cytometry (reference value: 6.4%). The class given is functional. A general note: Flow cytometry measures light scatter and fluorescence of single cells or particles in a stream.

Assay [5] relates to SH-SY5Y. As to the kind of experiment: Neuroprotective activity against H2O2-induced apoptosis in human SH-SY5Y cells assessed as early apoptotic cells at 25 uM pretreated for 1 hr followed by H2O2-stimulation after 4 hrs by Annexin-V-FITC/propidium iodide staining based flow cytometry (reference value: 6.4%). The assay is classed as functional.
In assay [6] the test system is SH-SY5Y. As to the kind of experiment: Neuroprotective activity against H2O2-induced apoptosis in human SH-SY5Y cells assessed as early apoptotic cells at 50 uM pretreated for 1 hr followed by H2O2-stimulation after 4 hrs by Annexin-V-FITC/propidium iodide staining based flow cytometry (reference value: 6.4%). The class given is functional.
The test system of assay [7] is SH-SY5Y. As to the kind of experiment: Neuroprotective activity against H2O2-induced morphological changes in human SH-SY5Y cells assessed as reduction in cell shrinkage after 4 hrs by phase contrast microscopic analysis. The assay is classed as functional, cell-based. In short, it runs like this: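 Cells were exposed to H2O2 (200 μM) for 4 h, in the presence or absence of compound at 25, 50 or 100 μM. Cell shrinkage and other morphology were viewed by phase contrast microscopy and compared with untreated control and H2O2-only cells.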

The test system of assay [8] is SH-SY5Y. In words: Neuroprotective activity against H2O2-induced apoptosis in human SH-SY5Y cells assessed as reduction in nuclear fragmentation at 25 to 100 uM after 4 hrs by Hoechst 33258 staining based fluorescence microscopic analysis. The assay is classed as functional, cell-based. The essentials: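 SH-SY5Y cells were incubated with H2O2 (200 μM) for 4 h, with or without compound at 25, 50 or 100 μM. Nuclei were stained with the DNA dye Hoechst 33258. Chromatin condensation and fragmented nuclei were scored by fluorescence microscopy against untreated control and H2O2-only cells.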

The subject of assay [9] is SH-SY5Y. In words: Neuroprotective activity against H2O2-induced apoptosis in human SH-SY5Y cells assessed as viable cells at 100 uM pretreated for 1 hr followed by H2O2-stimulation after 4 hrs by Annexin-V-FITC/propidium iodide staining based flow cytometry (reference value: 76%). The assay is classed as functional. Conditions: read-out: Activity.
Assay [10] concerns SH-SY5Y. In words: Neuroprotective activity against H2O2-induced apoptosis in human SH-SY5Y cells assessed as viable cells at 25 uM pretreated for 1 hr followed by H2O2-stimulation after 4 hrs by Annexin-V-FITC/propidium iodide staining based flow cytometry (reference value: 76%). The following applies: read-out: Activity. The assay is classed as functional.
Assay [11] has as its system SH-SY5Y. In words: Neuroprotective activity against H2O2-induced apoptosis in human SH-SY5Y cells assessed as necrotic cells at 50 uM pretreated for 1 hr followed by H2O2-stimulation after 4 hrs by Annexin-V-FITC/propidium iodide staining based flow cytometry (reference value: 2.63%). The assay is classed as functional.
The test system of assay [12] is SH-SY5Y. As to the kind of experiment: Neuroprotective activity against H2O2-induced apoptosis in human SH-SY5Y cells assessed as late apoptotic cells at 100 uM pretreated for 1 hr followed by H2O2-stimulation after 4 hrs by Annexin-V-FITC/propidium iodide staining based flow cytometry (reference value: 15%). The class given is functional.
The test system of assay [13] is SH-SY5Y. As to the kind of experiment: Neuroprotective activity against H2O2-induced apoptosis in human SH-SY5Y cells assessed as late apoptotic cells at 25 uM pretreated for 1 hr followed by H2O2-stimulation after 4 hrs by Annexin-V-FITC/propidium iodide staining based flow cytometry (reference value: 15%). The assay is classed as functional.
The test system of assay [14] is SH-SY5Y. In words: Neuroprotective activity against H2O2-induced apoptosis in human SH-SY5Y cells assessed as viable cells at 50 uM pretreated for 1 hr followed by H2O2-stimulation after 4 hrs by Annexin-V-FITC/propidium iodide staining based flow cytometry (reference value: 76%). The assay is classed as functional. Conditions: read-out: Activity.
Assay [15] concerns SH-SY5Y. As to the kind of experiment: Neuroprotective activity against H2O2-induced apoptosis in human SH-SY5Y cells assessed as necrotic cells at 100 uM pretreated for 1 hr followed by H2O2-stimulation after 4 hrs by Annexin-V-FITC/propidium iodide staining based flow cytometry (reference value: 2.63%). The class given is functional.
Assay [16] deals with SH-SY5Y. In words: Neuroprotective activity against H2O2-induced apoptosis in human SH-SY5Y cells assessed as late apoptotic cells at 50 uM pretreated for 1 hr followed by H2O2-stimulation after 4 hrs by Annexin-V-FITC/propidium iodide staining based flow cytometry (reference value: 15%). The class given is functional.

For `C[C@@]12CCC[C@@](C)(C=O)[C@H]1CC[C@@]13C=C(C(=O)O)[C@@H](C1)[C@@H](O)C[C@H]32`, in the assay on SH-SY5Y [1], the Activity is above 10%.

Turning to `COC(=O)[C@]1(C)C[C@@H](O)C[C@@]2(C)[C@@H]3CC[C@@H]4C[C@@]3(CC[C@@H]21)C[C@@H]4C(=O)O`, the result with SH-SY5Y [2] was inactive. In the case of `C[C@@]12CCC[C@@](C)(O)[C@H]1CC[C@]13C=C(C(=O)O)[C@H](CC[C@H]12)C3`, the Activity is 1.29% in the assay with SH-SY5Y [3]; 2.58% in the assay on SH-SY5Y [4]; 3.23% in the assay with SH-SY5Y [5]; 3.93% in the assay with SH-SY5Y [6]; “Dose-dependent effect” with SH-SY5Y [7]; above 10% in the assay on SH-SY5Y [1]. Moreover, the Activity is on record as 0.727% in the assay with SH-SY5Y [11]; 5.94% in the assay with SH-SY5Y [12]; 9.28% in the assay on SH-SY5Y [13]; 1.44% in the assay on SH-SY5Y [15]; 5.34% in the assay on SH-SY5Y [16]. In addition, the outcome with SH-SY5Y [8] was Active. Further, in the assay on SH-SY5Y [9], the viability at 100 µM was found to be 90%. Moreover, in the assay on SH-SY5Y [10], the viability at 25 µM amounted to 86.2%. Moreover, in the assay with SH-SY5Y [14], the viability at 50 µM amounted to 90%. For the molecule `COC(=O)[C@]1(C)CC[C@H](O)[C@@]2(C)[C@@H]3CC[C@@H]4C[C@]3(C=C4C(=O)O)CC[C@@H]21`, the outcome with SH-SY5Y [2] was inactive.

Consider `C[C@@]12CCC[C@@](C)(C(=O)O)[C@H]1CC[C@@]13C[C@@H](CC[C@H]12)[C@](O)(CO)C3`, for which the result with SH-SY5Y [2] was inactive. On to `C[C@@]12C[C@H](O)C[C@@](C)(C(=O)O)[C@H]1CC[C@@]13C[C@@H](CC[C@H]12)[C@@H](C(=O)O)C3`, for which the outcome with SH-SY5Y [2] was inactive.

Consider `CC1(C)[C@H](O)[C@@H](O)C[C@]2(C)[C@@H]1CC[C@]13C=C(C(=O)O)[C@H](CC[C@H]12)C3`, for which the Activity in the assay on SH-SY5Y [1] is above 10%. Regarding `C[C@@]12C[C@H](O)C[C@@](C)(C=O)[C@H]1CC[C@]13C=C(C(=O)O)[C@H](CC[C@H]12)C3`, the result with SH-SY5Y [2] was inactive. Regarding `COC(=O)[C@]1(C)C[C@@H](O)C[C@@]2(C)[C@@H]3CC[C@@H]4C[C@]3(C=C4C(=O)O)CC[C@@H]21`, the outcome in the assay with SH-SY5Y [2] was inactive. In the case of `C[C@@]1(CO)CC(=O)C[C@]2(C)[C@@H]1CC[C@@]13C[C@@H](CC[C@H]12)[C@@H](C(=O)O)C3`, the Activity in the assay on SH-SY5Y [1] is above 10%.

As to `C[C@@]12CCC[C@@](C)(C(=O)O)[C@H]1CC[C@]13C=C(C(=O)O)[C@H](CC[C@H]12)C3`, in the assay with SH-SY5Y [2], the result was inactive. The same measure, in the same setting: then `C[C@@]1(CO)C[C@@H](O)C[C@]2(C)[C@@H]1CC[C@]13C=C(C(=O)O)[C@H](CC[C@H]12)C3`, with “inactive”.

In the case of `C[C@@]1(O)[C@H](O)CC[C@@]2(C)[C@@H]3CC[C@@H]4C[C@@]3(CC[C@H]12)C[C@@H]4C(=O)O`, the Activity in the assay with SH-SY5Y [1] is above 10%. Take `C[C@@]1(CO)C[C@@H](O)C[C@]2(C)[C@@H]1CC[C@@]13C[C@@H](CC[C@H]12)[C@@H](C(=O)O)C3`: in the assay with SH-SY5Y [2], the result was inactive.

Take `C[C@@]1(O)[C@H](O)CC[C@@]2(C)[C@@H]3CC[C@@H]4C[C@]3(C=C4C(=O)O)CC[C@H]12`: the result in the assay on SH-SY5Y [2] was inactive.
